# Measurements reported in ChEMBL document CHEMBL1821684, “A novel and efficient one-pot synthesis of symmetrical diamide (bis-amidate) prodrugs of acyclic nucleoside phosphonates and evaluation of their biological activities” (Eur J Med Chem, 2011).
# The source made the active and inactive calls. No cut-off for these calls is given here.
# Columns and labels:
# [1] = Cytotoxicity against human MT2 cells assessed as inhibition of cell proliferation after 5 days by luminescence assay; assay type: cell-based
# How it was run: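 Uninfected MT-2 cells at 3 × 10^3 cells/well were run on replicate plates alongside the antiviral assay, with 3-fold serial compound dilutions in triplicate and 0.5% DMSO final. After 5 days at 37 °C, viability was read by CellTiter-Glo luminescence. CC50 came from non-linear regression of multiple data sets.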
# [2] = tested on: Human immunodeficiency virus 1; assay: Antiviral activity against HIV1 3B infected in human MT-2 cells assessed as reduction in virus-induced cytopathic effect after 5 days by luminescence assay; assay type: functional, organism-based; conditions: Human immunodeficiency virus 1, 3B, MT2, 120 h
# How it was run: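 MT-2 cells were kept below 0.6 × 10^6 cells/mL and infected in bulk with HIV-1 IIIB for 3 h at MOI 0.0055. They were seeded at 3 × 10^3 cells/well with 3-fold serial compound dilutions in triplicate, 0.5% DMSO final. After 5 days at 37 °C, cytopathic effect was read by CellTiter-Glo luminescence. EC50 came from non-linear regression of multiple data sets.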
# CCRF-CEM = assay: Antiproliferative activity against human CCRF-CEM after 72 hrs by XTT assay; assay type: functional, cell-based
# How it was run: (§1)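 CCRF-CEM, HL-60 and HeLa S3 cells were grown in RPMI 1640 with 5% calf fetal serum, and Hep G2 cells in Eagle's MEM with 10% calf fetal serum. Cells were exposed to compound, and growth was ended 72 h after drug addition. Viability was then quantified by the XTT spectrophotometric assay.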
# Mus musculus [3] = species on record: Mus musculus; assay: Immunomodulatory activity in C57BL/6 mouse peritoneal cells assessed as inhibition of LPS-induced NO production at 25 uM after 24 hrs by Griess reagent method; assay type: functional
# How it was run: (§2)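 Peritoneal cells pooled from 4 female C57BL/6 mice (8–10 weeks) were seeded at 2 × 10^6 cells/mL in complete RPMI-1640 with 10% FBS, at 37 °C and 5% CO2. Compound was given alone or with IFN-γ (5000 pg/mL) or IFN-γ plus E. coli LPS (100 pg/mL) for 24 h. Supernatant nitrite was measured with Griess reagent (5 min, A540) against a nitrite calibration curve.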
# Mus musculus [4] = species on record: Mus musculus; assay: Immunostimulatory activity in C57BL/6 mouse peritoneal cells assessed as stimulation of LPS-induced NO production at 25 uM after 24 hrs by Griess reagent method; assay type: functional; how it was run: as §2
# HL-60 = assay: Antiproliferative activity against human HL60 after 72 hrs by XTT assay; assay type: functional, cell-based; conditions: HL-60, 72 h; how it was run: as §1
# [5] = Antiproliferative activity against human HepG2 after 72 hrs by XTT assay; assay type: functional; conditions: HepG; how it was run: as §1
# [6] = Antiproliferative activity against human HeLaS3 after 72 hrs by XTT assay; assay type: functional; conditions: HeLa S3, 72 h; how it was run: as §1
SMILES,EC50 [2],IC50 (CCRF-CEM),IC50 (HL-60),CC50 at 120 h [1],inhibition (Mus musculus [3]),Activity (Mus musculus [4]),IC50 [5],IC50 [6]
CCOC(=O)[C@H](C)NP(=O)(COCCn1cnc2c(=O)[nH]c(N)nc21)N[C@@H](C)C(=O)OCC,,1220 nM,3020 nM,,inactive,inactive,2320 nM,3940 nM
C[C@H](Cn1cnc2c(N)nc(F)nc21)OCP(=O)(O)O,> 85300 nM,,,> 100000 nM,,,,
CCOC(=O)[C@H](C)NP(=O)(COCCn1cnc2c(NC3CC3)nc(N)nc21)N[C@@H](C)C(=O)OCC [RABACFOSADINE],,480 nM,780 nM,,inactive,inactive,1740 nM,2150 nM
Nc1nc(NC2CC2)c2ncn(C[C@@H](CF)OCP(=O)(O)O)c2n1,13200 nM,,,> 100000 nM,,,,
CCOC(=O)[C@H](C)NP(=O)(CO[C@H](CF)Cn1cnc2c(NC3CC3)nc(N)nc21)N[C@@H](C)C(=O)OCC,10700 nM,,,> 100000 nM,inactive,inactive,,
CCOC(=O)[C@H](C)NP(=O)(COCCn1cnc2c(NC3CCCCCCC3)nc(N)nc21)N[C@@H](C)C(=O)OCC,,,,,inactive,inactive,,

# Further molecules by falling EC50 [2], results first:
EC50 [2],IC50 (CCRF-CEM),IC50 (HL-60),SMILES,CC50 at 120 h [1],inhibition (Mus musculus [3]),Activity (Mus musculus [4]),IC50 [5],IC50 [6]
5510 nM,,,CCOC(=O)[C@H](C)NP(=O)(CO[C@H](C)Cn1cnc2c(N)nc(F)nc21)N[C@@H](C)C(=O)OCC,> 100000 nM,inactive,inactive,,
1130 nM,,,CCOC(=O)[C@H](C)NP(=O)(COCCOc1cc(N)nc(N)n1)N[C@@H](C)C(=O)OCC,73300 nM,inactive,inactive,,
940 nM,,,C[C@H](Cn1cnc2c(N)nc(N)nc21)OCP(=O)(O)O,> 100000 nM,,,,
540 nM,,,CCOC(=O)[C@H](C)NP(=O)(CO[C@H](CF)Cn1cnc2c(N)ncnc21)N[C@@H](C)C(=O)OCC,> 100000 nM,inactive,inactive,,
290 nM,,,CCOC(=O)[C@H](C)NP(=O)(CO[C@H](C)Cn1cnc2c(N)nc(N)nc21)N[C@@H](C)C(=O)OCC,> 100000 nM,inactive,inactive,,
